Laboratory results as given in PubChem BioAssay AID504383 (The Scripps Research Institute Molecular Screening Center, 2011).
In all, about 2,500 compounds went through this assay and about 1,200 (48%) were called active. The set was probably picked from earlier hits. This is one part of the list. A number with no mark means an inactive call.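 The calls were made as follows: active = mean activation above the low control average plus 3 SD, as set in the primary screen (cut at about 12% in these data); inactive = the rest.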

The molecules below were run against Troponin I, cardiac muscle (Homo sapiens) + Troponin T, cardiac muscle (Homo sapiens) + Troponin C, slow skeletal and cardiac muscles (Homo sapiens) (UniProt P19429+P45379+P63316) (assay: calcium sensitizers of cardiac thin filaments – biochemical, IANBD-TnC fluorescence, triplicate, confirmation (AID 504383;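 also: 0% = DMSO at 0.472 mM calcium and 100% = DMSO at 2.9 mM calcium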)). Details: IANBD-labeled cardiac RTF, Ca2+ sensitivity fluorescence; at 7.2 µM; active compounds read high; scaled from EC20 to saturating calcium; tested at EC20 calcium, 0.472 mM.
In short: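 Assay system: labelled regulated thin filaments / Timing: 15 min at 25 °C / Detection: fluorescence intensity of labelled filaments / Measure: fluorescence gain scaled between EC20 and EC100 calcium controls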
`O=C(NCCCN1CCCC1=O)c1cccc(S(=O)(=O)Nc2ccc(Br)cc2)c1` was tested, and the activation was 10%. With `COc1cccc(/C=N/Nc2nnc3c(n2)[nH]c2ccccc23)c1OC` the activation was 13.1% (active). With `Cc1cc(C)c(S(=O)(=O)Nc2ccc3[nH]c(=O)[nH]c3c2)c(C)c1` the activation was 21.2% (active). `Cc1nnc(N2CCOCC2)c2nn(-c3cccc(Cl)c3)c(C)c12` was tested, and the activation was 4.95%. With `CCOC(=O)c1sc(-c2ccc(F)cc2)cc1NC(=O)Nc1ccccc1OC` the activation was 37.5% (active). `CC1(C)CC(=O)c2sc(NC(=O)Cc3cccs3)nc2C1` showed an activation of 4.44%. In the case of `Oc1[nH]c2ccc(Br)cc2c1N=Nc1ccc(F)cc1`, the activation is reported as 22.7% (active). `COc1cccc2c1C(=O)c1c(O)c3c(c(O)c1C2=O)C[C@@](O)(C(=O)CO)C[C@@H]3OC1CC(N)C(O)C(C)O1` (stereo partly specified) was tested, and the activation was 9.17%. For `Cc1cc2nc(/C(C#N)=C\c3ccc(-c4ccccc4C(=O)O)o3)[nH]c2cc1C`, the activation was 14.2% (active). With `O=S(=O)(Nc1nc2ccccc2nc1N1CCN(c2ccccn2)CC1)c1ccc(Cl)cc1` the activation was 0.27%. Work on `COc1ccc(NC(=O)CS(=O)(=O)c2cccc(Cl)c2)cc1` yielded an activation of 6.14%. `COC(C(=O)Nc1c(F)cccc1F)c1ccccc1` (stereo unspecified) was tested, and the activation was 13.6% (active). `COc1ccc(/C=C2\Oc3cc(OC(=O)N4CCOCC4)ccc3C2=O)c(OC)c1` was tested, and the activation was 19.2% (active). `CC(C)=CCC/C(C)=C/Cc1c(O)ccc(C(=O)/C=C/c2ccc(O)cc2)c1O` was tested, and the activation was 563% (active). `COC(=O)C1=C(C)NC(=O)/C1=C\N(C)C` was tested, and the activation was 29.9% (active). `c1ccc(-c2nc(-c3ccco3)n3ccccc23)cc1` was tested, and the activation was 1.15%. With `O=C(Nc1cccc2c1N(C(=O)c1ccco1)CCC2)c1ccco1` the activation was 25.9% (active). With `CCOC(=O)C(C)(C)Sc1nc2c(cnn2-c2ccc(Cl)cc2)c(=O)[nH]1` the activation was 185% (active). `COc1ccc(-n2c(O)c(/C=N/NS(=O)(=O)c3ccc(C)cc3)c3ccccc3c2=O)cc1OC` was tested, and the activation was 46% (active). In the case of `COc1ccccc1C(=O)n1nc(-c2ccccc2)nc1N`, the activation is reported as 4.84%. `Cc1ccc(-c2nc(N)sc2CC(=O)OCC(=O)NCCC(C)C)cc1` gave an activation of 10.3%. Molecule `Cn1nnnc1SCCOc1ccc(C#N)cc1` has an activation of -1.4%. Molecule `CCN1CCN(C2=CC3=CC(=C(C#N)C#N)CCC3CC2)CC1` (stereo unspecified) has an activation of 0.71%. With `CC(C)CSC1=NSC2=NC(=O)/C(=C\c3coc4ccccc4c3=O)C(=N)N12` the activation was 45.1% (active). For `CC1CN/C(=C\C(=O)c2ccc(Br)cc2)C(=O)N1` (stereo unspecified), the activation was 2.08%. For `COc1cc(/C=C(\C#N)c2nc3ccccc3o2)ccc1O`, the activation was 3.75%. `CC1(C)CCN2CCC(C)(C)c3c(O)ccc1c32` was tested, and the activation was 42.4% (active). Molecule `C[C@@H](NC(=O)c1ncn(C)c1C(=O)N[C@H](C)c1ccccc1)c1ccccc1` has an activation of 2.64%. Molecule `CCN1C(=O)/C(=C/C=C2\N(CC)c3cc(S(=O)(=O)N(C)C)ccc3N2c2ccccc2)SC1=S` has an activation of 10.6%. With `C=CCOc1ccc(C2C(C(=O)c3cccs3)=C(O)C(=O)N2c2nnc(C)s2)cc1` (stereo unspecified) the activation was 15.5% (active). In the case of `C/C(=C\C=C(C#N)C#N)c1cc(C#N)c(N)o1`, the activation is reported as 16.3% (active). In the case of `Cc1cccc(NC(=S)Nc2ccc(N3CCOCC3)cc2)c1C`, the activation is reported as 5.72%. With `O=C(Oc1cc2oc(=O)c3c(c2cc1Cl)CCCC3)c1cccs1` the activation was 1.37%. In the case of `CN(C)c1ccc(/C=C(/C#N)C(=O)NCc2ccccc2)o1`, the activation is reported as 12.4% (active). `CCOC(=O)N1CCN(C(=S)Nc2ccccc2C)CC1` was tested, and the activation was 32.7% (active). In the case of `O=C(Cn1c(=O)c(=O)n(Cc2ccccc2)c2ccc(Cl)cc21)Nc1ccc(F)cc1F`, the activation is reported as 1.32%. In the case of `COc1ncnc2c1NC1=C(S2)C(=NCCC(=O)O)CC(C)(C)C1`, the activation is reported as 70.3% (active). `CC(C)CC1C(C#N)=C(N)SC(N)=C1C#N` gave an activation of 4.27%. `CCCCOC(=O)Cn1c2ccc(OC)cc2c2nc3ccccc3nc21` was tested, and the activation was 12.9% (active). `COc1ccc(C)cc1Nc1n[n+](-c2ccccc2)c(-c2cc([N+](=O)[O-])cc(OC)c2O)s1` was tested, and the activation was 5.27%. `COc1cccc(CNC(=O)CN(C)S(=O)(=O)c2cnc[nH]2)c1` was tested, and the activation was 151% (active). Molecule `CCCN1C(=O)c2cccc3c(N4CCCCC4)ccc(c23)C1=O` has an activation of 6.04%. `S=C(Nc1cc(Cl)ccc1Oc1ccccc1)N1CCN(c2ccccn2)CC1` was tested, and the activation was 102% (active). `CN1CCc2c(sc3c2C(=O)NC(c2ccco2)N3)C1` (stereo unspecified) was tested, and the activation was 1.53%. In the case of `C[C@@H]1CC=C[C@H]2[C@H]1C(=O)N(Cc1ccccc1)[C@H]2c1ccc(-c2cc3ccccc3s2)cc1F`, the activation is reported as 3.06%. With `CCOC(=O)c1c(-c2ccccc2)csc1NC(=O)/C(C#N)=C/c1ccc(O)c(OC)c1` the activation was 23.8% (active). With `O=C(O)CN1C(=O)/C(=C/c2ccc(SCc3ccccc3)o2)SC1=S` the activation was 39.7% (active). `Cc1onc(-c2ccccc2Cl)c1C(=O)N(Cc1ccc(N(C)C)cc1)C(C)C` was tested, and the activation was 12% (active). `O=C(O)CN1C(=O)/C(=C\c2cn(CC(=O)N3CCOCC3)c3ccccc23)SC1=S` was tested, and the activation was 16.6% (active). In the case of `CCN(CC)c1ccc(/C=C2/C(=O)c3ccc(C(=O)O)cc3C2=O)cc1`, the activation is reported as 21.9% (active). `CN(C)CCCN1C(=O)c2cccc3c([N+](=O)[O-])ccc(c23)C1=O` was tested, and the activation was 38.5% (active). In the case of `COC(=O)[C@@]1(Cc2ccc(OC)cc2)[C@@H]2C(=CC(=O)[C@H]2CC(=O)C(=O)N2CCCC2)CN1C(=O)c1ccccc1`, the activation is reported as 36% (active). In the case of `CCOC(=O)C1=C(C)N=c2s/c(=C/c3ccc(OCC(=O)O)cc3)c(=O)n2C1c1ccc(SC)cc1` (stereo unspecified), the activation is reported as 5.43%. `COc1ccccc1-c1nnc(SCC(=O)Nc2ccc3[nH]c(=O)[nH]c3c2)n1N` was tested, and the activation was 6.5%. In the case of `CCOc1ccc(CNC(=O)c2ccc(Sc3ccc(Cl)cc3)c(NC(C)=O)c2)cc1`, the activation is reported as 16.5% (active). Work on `N#CC(C(=O)NCc1ccccc1)c1nc2ccccc2nc1N1CCCC1` (stereo unspecified) yielded an activation of -1.52%. `COc1cc(/C=C(\C#N)c2nc3ccccc3[nH]2)ccc1O` showed an activation of 6.21%. Work on `Cc1cccc(-n2c(C)cc(C=C3C(=O)c4ccccc4C3=O)c2C)c1` yielded an activation of 1.06%. In the case of `Cc1cc(NC(=O)/C(C#N)=C\c2ccc(-c3ccc(SC(F)F)cc3)o2)n(-c2ccccc2)n1`, the activation is reported as 359% (active). `O=C1/C(=C/c2cccc(F)c2)Oc2cc(O)ccc21` gave an activation of 5.33%. In the case of `CCOC(=O)c1sc(N)c(C#N)c1COC(=O)CNC(=O)c1cc(OC)c(OC)c(OC)c1`, the activation is reported as 67.4% (active). With `CCCCC1OC2(C)OC(=N)C1(C#N)C(C#N)(C#N)C2c1ccccc1` (stereo unspecified) the activation was 8.3%. In the case of `CC(OC(=O)/C(C#N)=C/c1ccc(N(C)C)cc1)C(=O)N(C)c1ccccc1` (stereo unspecified), the activation is reported as 17.5% (active). Molecule `COc1cc(/C=C/C(=O)CC(=O)/C=C/c2ccc(O)c(OC)c2)ccc1O` has an activation of 9.89%. For `CCOc1ccc(C2CC(c3c(O)c4ccccc4oc3=O)=NN2c2ccccc2)cc1OC` (stereo unspecified), the activation was 22.3% (active). `Cc1c(C)[n+](=O)c(-c2ccc(Br)cc2)c(C)n1[O-]` was tested, and the activation was 1060% (active). `Cc1cccc(CSc2ccc(-c3ccco3)nn2)c1` was tested, and the activation was -0.44%. `COc1cc(SC)ccc1C(=O)Nc1nc2ccccc2[nH]1` showed an activation of 9.59%. For `C(=Cc1c[nH]c2ccccc12)c1nccc2ccccc12`, the activation was 16.3% (active). Molecule `CCCN1C(=O)/C(=C\C=C2\N(CC)c3ccccc3C2(C)C)SC1=S` has an activation of 10.1%. Work on `Nc1ccc2c3c(cccc13)CC2` yielded an activation of 6.56%. With `O=C(O)c1ccccc1CSc1nnnn1-c1ccccc1` the activation was 51.1% (active). In the case of `O=C(Nc1cccc(Cl)c1)c1cc(S(=O)(=O)NCCc2ccc(Cl)cc2)ccc1F`, the activation is reported as 13.9% (active). Work on `CCOC(=O)c1c(NC(=O)COC(=O)Cc2ccccc2[N+](=O)[O-])sc(C(=O)N(C)C)c1C` yielded an activation of 6.12%. With `O=C1c2ccccc2-c2onc3ccc(Oc4ccccc4)c1c23` the activation was 7.69%. `CCOCCCNS(=O)(=O)c1ccc(NC(=O)c2ccc(OC)c([N+](=O)[O-])c2)cc1` showed an activation of 9.02%. For `O=C(NCc1cccc(F)c1)c1cccc2c1C(=O)c1ccc(N3CCCC3)cc1S2(=O)=O`, the activation was 8.28%. `COc1ccc(C2c3ccc(O)cc3Oc3ncn(Cc4ccco4)c(=N)c32)cc1` (stereo unspecified) was tested, and the activation was 15.9% (active). Molecule `Cc1ccc(C(=O)N2C(=O)C(c3ccccc3)Oc3ccccc32)cc1` (stereo unspecified) has an activation of 5.01%. In the case of `CN1C(=O)/C(=C\C=C2/CCCN2C)N(C)C1=S`, the activation is reported as 173% (active). In the case of `O=C1/C(=C/c2ccc(Br)cc2)Oc2cc(O)ccc21`, the activation is reported as 58.7% (active). Molecule `Cc1ccc(Cl)c(NC(=O)CN(C)CC(=O)Nc2ccc(F)c(F)c2F)c1Cl` has an activation of 2.04%. For `Cc1ccnc2nc(C(=O)OCC(=O)NCCc3ccccc3)nn12`, the activation was 28.6% (active). For `CCN(CC)c1ccc(-c2sc(Nc3ccccc3)n[n+]2-c2ccc(F)cc2)cc1`, the activation was 18.7% (active). `CCOc1ccc(Cn2nnc(C(=O)NCCc3ccccc3)c2N)cc1` was tested, and the activation was 821% (active). For `COC(=O)C1=COC(C)C2CN3CCc4c([nH]c5ccccc45)C3CC12` (stereo unspecified), the activation was 12.5% (active). For `O=C(N/N=C/c1cc(Cl)cc(Cl)c1O)c1ccncc1`, the activation was 17.9% (active). In the case of `Cc1cc(NS(C)(=O)=O)c(=O)n(Cc2cccc(F)c2)c1`, the activation is reported as 0.31%. For `Cc1ccc(CNC(=O)c2cccc3c2C(=O)c2ccc(N4CCCCC4)cc2S3(=O)=O)cc1`, the activation was 6.7%. For `COc1ccccc1N1CCN(c2ccc([N+](=O)[O-])cc2Cl)CC1`, the activation was 90.7% (active). For `CC(=O)Nc1sc(/C(C#N)=C/c2ccc(Cl)c(Cl)c2)nc1-c1ccc(C)cc1`, the activation was -3.28%. `CCC1(CC)C(=O)Nc2ccccc21` showed an activation of 5.14%. `Cc1c(N2C(=O)/C(=C\c3ccc(N(C)C)cc3)N(C)C2=S)c(=O)n(-c2ccccc2)n1C` was tested, and the activation was 6.77%. `CCOc1cc2c(cc1/C=C/c1noc(C)c1[N+](=O)[O-])OC(C)C2` (stereo unspecified) was tested, and the activation was 330% (active). `CC(=O)Oc1ccc(NC(=O)Cc2ccccc2)c(C(=O)O)c1` was tested, and the activation was 34.2% (active). In the case of `NC(=O)c1c(N)sc2c1CCCCC2`, the activation is reported as 7.59%.
